Test results published in ChEMBL document CHEMBL4406880, “Design, synthesis, and bioactivity of dihydropyrimidine derivatives as kinesin spindle protein inhibitors” (Bioorg Med Chem, 2019).

Columns and labels:
Assay type in all cases: functional
OVCAR-5 = test: Growth inhibition of human OVCAR5 cells assessed as cell viability at 0.001 uM incubated for 48 hrs by sulforhodamine B assay relative to control; conditions: OVCAR-5, 48 h, read-out: Activity
SN12C [1] = test: Growth inhibition of human SN12C cells assessed as cell viability at 1 uM incubated for 48 hrs by sulforhodamine B assay; conditions: read-out: Activity
U-251 = test: Growth inhibition of human U251 cells assessed as cell viability at 0.1 uM incubated for 48 hrs by sulforhodamine B assay; conditions: U-251, 48 h, read-out: Activity
M14 [2] = test: Growth inhibition of human M14 cells assessed as cell viability at 1 uM incubated for 48 hrs by sulforhodamine B assay; conditions: M14, 48 h, read-out: Activity
786-0 = test: Growth inhibition of human 786-0 cells assessed as cell viability at 0.1 uM incubated for 48 hrs by sulforhodamine B assay; conditions: 786-0, 48 h, read-out: Activity
In short: (§1)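 NCI-60 five-dose mode: five tenfold dilutions (0.01, 0.1, 1, 10, 100 µM) are applied for 48 h to cells in RPMI 1640 with 5% FBS at 37 °C. Endpoint is TCA fixation with sulforhodamine B read at 515 nm. % growth comes from the 0 h and control absorbances. GI50 is the concentration giving a 50% reduction in net cell growth.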

M14 [3] = test: Growth inhibition of human M14 cells assessed as cell viability at 100 uM incubated for 48 hrs by sulforhodamine B assay; conditions: M14, 48 h, read-out: Activity
HCT-116 = test: Growth inhibition of human HCT116 cells assessed as cell viability at 1 uM incubated for 48 hrs by sulforhodamine B assay; conditions: HCT-116, 48 h, read-out: Activity
NCI/ADR-RES [4] = test: Growth inhibition of human NCI/ADR-RES cells assessed as cell viability at 0.001 uM incubated for 48 hrs by sulforhodamine B assay relative to control; conditions: read-out: Activity
RXF 393 = test: Growth inhibition of human RXF393 cells incubated for 48 hrs by sulforhodamine B assay; conditions: RXF 393, 48 h
In short: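 NCI-60 five-dose SRB assay. Cells were exposed for 48 h to tenfold dilutions of 0.01, 0.1, 1, 10 and 100 µM, in RPMI 1640 with 5% FBS. Plates fixed with TCA at the time of drug addition served as the time-zero reference. GI50 is the concentration giving a 50% reduction in net growth. TGI is total growth inhibition. LC50 is a net 50% loss of the initial cells.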

BT-549 = test: Growth inhibition of human BT549 cells assessed as cell viability at 0.1 uM incubated for 48 hrs by sulforhodamine B assay; conditions: BT-549, 48 h, read-out: Activity
IGROV-1 = test: Growth inhibition of human IGROV1 cells assessed as cell viability at 0.001 uM incubated for 48 hrs by sulforhodamine B assay relative to control; conditions: IGROV-1, 48 h, read-out: Activity
K562 [5] = test: Growth inhibition of human K562 cells assessed as cell viability at 100 uM incubated for 48 hrs by sulforhodamine B assay; conditions: K562, 48 h, read-out: Activity
K562 [6] = test: Growth inhibition of human K562 cells incubated for 48 hrs by sulforhodamine B assay; conditions: K562, 48 h
In short: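 NCI-60 five-dose SRB assay in RPMI 1640 with 5% FBS, 37 °C, 5% CO2. Compound given at five tenfold dilutions, 0.01–100 µM, for 48 h. Adherent cells fixed with TCA, suspension cells with 16% final TCA. Bound SRB read at 515 nm and growth calculated against time-zero and untreated controls. GI50 taken from dose–response curves as the concentration giving a 50% decrease in net cell growth.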

Malme-3M = test: Growth inhibition of human MALME-3M cells assessed as cell viability at 0.1 uM incubated for 48 hrs by sulforhodamine B assay; conditions: read-out: Activity
DU-145 = test: Growth inhibition of human DU145 cells assessed as cell viability at 1 uM incubated for 48 hrs by sulforhodamine B assay; conditions: DU-145, 48 h, read-out: Activity
MDA-MB-435 = test: Growth inhibition of human MDA-MB-435 cells assessed as cell viability at 1 uM incubated for 48 hrs by sulforhodamine B assay; conditions: MDA-MB-435, 48 h, read-out: Activity
PC-3 = test: Growth inhibition of human PC3 cells assessed as cell viability at 1 uM incubated for 48 hrs by sulforhodamine B assay; conditions: PC-3, 48 h, read-out: Activity
SR = test: Growth inhibition of human SR cells assessed as cell viability at 0.001 uM incubated for 48 hrs by sulforhodamine B assay relative to control; conditions: read-out: Activity
NCI/ADR-RES [7] = test: Growth inhibition of human NCI/ADR-RES cells assessed as cell viability at 1 uM incubated for 48 hrs by sulforhodamine B assay; conditions: read-out: Activity
SN12C [8] = test: Growth inhibition of human SN12C cells assessed as cell viability at 100 uM incubated for 48 hrs by sulforhodamine B assay; conditions: read-out: Activity
SW-620 = test: Growth inhibition of human SW620 cells assessed as cell viability at 0.001 uM incubated for 48 hrs by sulforhodamine B assay relative to control; conditions: SW-620, 48 h, read-out: Activity
K562 [9] = test: Growth inhibition of human K562 cells assessed as cell viability at 0.1 uM incubated for 48 hrs by sulforhodamine B assay; conditions: K562, 48 h, read-out: Activity
SNB-19 = test: Growth inhibition of human SNB19 cells assessed as cell viability at 0.1 uM incubated for 48 hrs by sulforhodamine B assay; conditions: SNB-19, 48 h, read-out: Activity
A498 = test: Growth inhibition of human A498 cells incubated for 48 hrs by sulforhodamine B assay; conditions: A498, 48 h; in short: as §1
COLO 205 = test: Growth inhibition of human COLO205 cells assessed as cell viability at 0.001 uM incubated for 48 hrs by sulforhodamine B assay relative to control; conditions: COLO 205, 48 h, read-out: Activity
SK-MEL-28 = test: Growth inhibition of human SK-MEL-28 cells assessed as cell viability at 0.001 uM incubated for 48 hrs by sulforhodamine B assay relative to control; conditions: SK-MEL-28, 48 h, read-out: Activity
UO-31 = test: Growth inhibition of human UO31 cells assessed as cell viability at 0.001 uM incubated for 48 hrs by sulforhodamine B assay relative to control; conditions: UO-31, 48 h, read-out: Activity
MDA-MB-231 = test: Growth inhibition of human MDA-MB-231 cells assessed as cell viability at 1 uM incubated for 48 hrs by sulforhodamine B assay; conditions: MDA-MB-231, 48 h, read-out: Activity
[10] = read-out: LC50 (the source's name)
[11] = read-out: pLC50 (the source's name) (converted)

Which results are given for CC1=C(C(=O)OCc2ccccc2)C(c2ccc3c(c2)OCO3)n2c(nc3ccccc32)N1 (racemic)?
viability at 0.001 µM (OVCAR-5): 93%; viability at 1 µM (SN12C [1]): 42%; viability at 0.1 µM (U-251): 96%; viability at 1 µM (M14 [2]): 30%; viability at 0.1 µM (786-0): 97%; viability at 100 µM (M14 [3]): 24%; viability at 1 µM (HCT-116): 26%; viability at 0.001 µM (NCI/ADR-RES [4]): 93%; GI50 (RXF 393; read-out: GI50): 0.31 µM; CC50 (RXF 393; [10]): > 100 µM; TGI (RXF 393; read-out: TGI): > 100 µM; GI50 (RXF 393; read-out: pGI50 (converted)): 0.302 µM; CC50 (RXF 393; [11]): > 100 µM; TGI (RXF 393; read-out: pTGI): > 100 µM; viability at 0.1 µM (BT-549): 87%; viability at 0.001 µM (IGROV-1): 92%; viability at 100 µM (K562 [5]): 26%; GI50 (K562 [6]; read-out: GI50): 0.34 µM; CC50 (K562 [6]; [10]): > 100 µM; TGI (K562 [6]; read-out: TGI): > 100 µM; GI50 (K562 [6]; read-out: pGI50 (converted)): 0.347 µM; CC50 (K562 [6]; [11]): > 100 µM; TGI (K562 [6]; read-out: pTGI): > 100 µM; viability at 0.1 µM (Malme-3M): 87%; viability at 1 µM (DU-145): 33%; viability at 1 µM (MDA-MB-435): -39%; viability at 1 µM (PC-3): 35%; viability at 0.001 µM (SR): 84%; viability at 1 µM (NCI/ADR-RES [7]): 17%; viability at 100 µM (SN12C [8]): 25%; viability at 0.001 µM (SW-620): 98%; viability at 0.1 µM (K562 [9]): 82%; viability at 0.1 µM (SNB-19): 95%; GI50 (A498; read-out: GI50): 0.36 µM; CC50 (A498; [10]): > 100 µM; TGI (A498; read-out: TGI): > 100 µM; GI50 (A498; read-out: pGI50 (converted)): 0.363 µM; CC50 (A498; [11]): > 100 µM; TGI (A498; read-out: pTGI): > 100 µM; viability at 0.001 µM (COLO 205): 95%; viability at 0.001 µM (SK-MEL-28): 98%; viability at 0.001 µM (UO-31): 86%; viability at 1 µM (MDA-MB-231): 56%
